{"source": "PubChem BioAssay", "note": "Active and inactive are the calls of the source.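 Rule for the calls, unless noted: active = growth inhibition above 25% in both replicates, a cutoff set 3 SD above the mean; inconclusive = above 25% in only one replicate; inactive = the rest.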", "data": [{"test": "S. cerevisiae growth inhibition in permissive medium (OD615), pilot counter-assay for S. cerevisiae lifespan shortening project, permissive growth control (AID 705)", "settings": "OD615, 24 h, at 10 µM, stronger effect = higher value", "summary_of_the_method": "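System: Engineered DeaD yeast | Buffer or medium: SC raffinose/galactose permissive medium | Doses: 10 µM single dose, 0.25% DMSO | Times: 24 h exposure, 30 °C | Measured by: OD615 turbidity read | Read-out: Yeast growth inhibition indicated by reduced 24 h OD615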", "values": [{"compound": "CCCCC(=O)NCCc1cc2c(C)ccc(C)c2[nH]c1=O", "growth inhibition": "-2.27% (inactive)"}, {"compound": "CN1CCN(C2=C(Cl)C(=O)N(c3cccc(Cl)c3)C2=O)CC1", "growth inhibition": "-16.8% (inactive)"}, {"compound": "Cc1ccc(Cn2c(=O)c3ccccc3n3c(CCC(=O)O)nnc23)cc1", "growth inhibition": "2.68% (inactive)"}, {"compound": "COc1cc(/C=N/n2cnnc2)ccc1OCC(=O)N1CCOCC1", "growth inhibition": "-6.31% (inactive)"}, {"compound": "CCC(C)C(=O)Nc1nc2c(s1)C(=O)CC(C)(C)C2", "note": "(stereo not given)", "growth inhibition": "-16.6% (inactive)"}, {"compound": "O=C(C(Cc1ccccc1)n1cccc1)N1CCCCCC1", "note": "(stereo not given)", "growth inhibition": "-11.2% (inactive)"}, {"compound": "Cc1ccc(NC(=O)c2cc(-c3ccc(C)o3)nc3ccccc23)nc1", "growth inhibition": "3.23% (inactive)"}, {"compound": "Cc1cccc(-n2ncc3c(NCCCn4ccnc4)ncnc32)c1", "growth inhibition": "-2.31% (inactive)"}, {"compound": "Cc1ccc(CNC(=O)C2CCCN(S(=O)(=O)c3cnc[nH]3)C2)cc1", "note": "(stereo not given)", "growth inhibition": "0.76% (inactive)"}, {"compound": "CCCN1CCN(CCCNC(=O)Cn2ncc3c4ccccc4n(C)c3c2=O)CC1", "growth inhibition": "4.22% (inactive)"}, {"compound": "CN(C)c1cc(NC(=O)CN2CCOCC2)c2ccccc2n1", "growth inhibition": "-12.2% (inactive)"}, {"compound": "CN(C)S(=O)(=O)c1ccc2c(c1)c(=O)c(C(=O)NCCCN1CCCCCC1)cn2C", "growth inhibition": "9.68% (inactive)"}, {"compound": "CC(C)c1ccc(C(O)c2cnc(C(C)C)n2C)cc1", "note": "(stereo not given)", "growth inhibition": "-6.82% (inactive)"}, {"compound": "CCN(CC)C(=O)c1ccc(CS(=O)(=O)c2ccc(OC)cc2)o1", "growth inhibition": "-6.54% (inactive)"}, {"compound": "COc1ccc2c(c1)CCc1cc(C(=O)N3CCN(c4ccc(N5CCOCC5)nn4)CC3)sc1-2", "growth inhibition": "3.63% (inactive)"}, {"compound": "COc1ccc(-c2[nH]c(-c3cccc(OC)c3)nc2SCC(=O)NCc2ccco2)cc1", "growth inhibition": "-9.19% (inactive)"}, {"compound": "CCSc1nnc(N2C(=O)CC(c3ccsc3)C3=C2CC(C)(C)CC3=O)s1", "note": "(stereo not given)", "growth inhibition": "2.55% (inactive)"}, {"compound": "CC1=C(C(=O)Nc2cccnc2)C(c2ccc(C(C)C)cc2)n2ncnc2N1", "note": "(stereo not given)", "growth inhibition": "-9.26% (inactive)"}, {"compound": "CCCCN=CC1=C(O)C(C(=O)OC)C(C)(C)CC1=O", "note": "(stereo not given)", "growth inhibition": "-1.01% (inactive)"}, {"compound": "O=C1c2ccccc2C(Nc2cccnc2)N1Cc1ccccc1Cl", "note": "(stereo not given)", "growth inhibition": "-5.58% (inactive)"}, {"compound": "CC(=O)NC(CCS(C)(=O)=O)C(=O)Nc1cccc(C)c1", "note": "(stereo not given)", "growth inhibition": "-12.4% (inactive)"}, {"compound": "Cc1ccc(N2CCN(S(=O)(=O)N(C)C)CC2)c(C)c1", "growth inhibition": "-11.1% (inactive)"}, {"compound": "CCOc1ccc(NC(=O)CCN2CCN(c3ccccc3)CC2)cc1", "growth inhibition": "4.18% (inactive)"}, {"compound": "CCOC(=O)C1=C(C)Nc2nnnn2C1c1ccc(OC)c(Br)c1", "note": "(stereo not given)", "growth inhibition": "-8.85% (inactive)"}, {"compound": "CC(C)c1nnc(NC(=O)Cc2cccs2)s1", "growth inhibition": "-2.5% (inactive)"}, {"compound": "Cc1ccnc(NC(=O)C2CCC(CNc3c(N4CCCC4)c(=O)c3=O)CC2)c1", "note": "(stereo not given)", "growth inhibition": "-3.06% (inactive)"}, {"compound": "CCN(CCCNS(=O)(=O)c1ccc2c(c1)oc(=O)n2C)c1cccc(C)c1", "growth inhibition": "-12% (inactive)"}, {"compound": "O=C(NCC1CCCO1)C1CCN(S(=O)(=O)c2cccc3cccnc23)CC1", "note": "(stereo not given)", "growth inhibition": "-2.44% (inactive)"}, {"compound": "CCn1c(C(=O)N2CCC(C(=O)N3CCN(c4ccccn4)CC3)CC2)cc2sccc21", "growth inhibition": "-11.8% (inactive)"}, {"compound": "O=C(O)COc1ccc(S(=O)(=O)NCCc2ccccc2)cc1", "growth inhibition": "-6.59% (inactive)"}, {"compound": "CCOC(=O)N1CCN(C(=O)c2ccc(CS(=O)(=O)c3c(Cl)cccc3Cl)o2)CC1", "growth inhibition": "-9.35% (inactive)"}, {"compound": "CNC(=O)c1ccsc1NC(=O)c1ccccc1", "growth inhibition": "14.6% (inactive)"}, {"compound": "CSc1nc2ccccc2c(=O)n1N", "growth inhibition": "-16.4% (inactive)"}, {"compound": "CCN1CCN(C(c2cccs2)C(C)NC(=O)c2ccccc2)CC1", "note": "(stereo not given)", "growth inhibition": "-5.51% (inactive)"}, {"compound": "CC(Sc1nc(-c2ccccc2)cc(C(F)(F)F)n1)C(=O)N1CCCC1", "note": "(stereo not given)", "growth inhibition": "-2% (inactive)"}, {"compound": "CCOc1cccc(-c2nnc3n2N=C(c2cc(OC)ccc2OC)CS3)c1", "growth inhibition": "16.2% (inactive)"}, {"compound": "COc1cc(NC(=O)C2CCCN2S(=O)(=O)c2cccc3cccnc23)cc(OC)c1OC", "note": "(stereo not given)", "growth inhibition": "0.6% (inactive)"}, {"compound": "CCOC(=O)c1ccc(-n2c(C)nc3c(cnn3-c3ccccc3C)c2=O)cc1", "growth inhibition": "2.42% (inactive)"}, {"compound": "O=C(Nc1c(C(=O)NCc2ccco2)cnn1-c1ccccc1)c1ccc(F)cc1", "growth inhibition": "-0.04% (inactive)"}, {"compound": "O=C(NCCC1=CCCCC1)C1CCN(S(=O)(=O)c2cccc3cccnc23)CC1", "growth inhibition": "6.61% (inactive)"}]}, {"test": "S. cerevisiae growth inhibition in restrictive medium, OD615, pilot screen, restrictive growth control, yeast lifespan reduction project (AID 706;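 active = growth inhibition above a set limit, 3 SD over mean compound inhibition, in both replicates, cut at about 43% in these data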;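 note: modified DeaD lifespan yeast strain shifted to restrictive glucose medium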)", "settings": "OD615, 48 h, at 10 µM, stronger effect = higher value", "summary_of_the_method": "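Assay system: engineered S. cerevisiae DeaD strain; Buffer or medium: CSMM-D glucose medium; Dosing: 10 µM compound, 0.25% DMSO; Times: cell pre-growth 4 h, compound exposure 48 h, 30 °C; Detection: absorbance (optical density) measured at 615 nm.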", "values": [{"compound": "CCCCC(=O)NCCc1cc2c(C)ccc(C)c2[nH]c1=O", "growth inhibition": "-13.3% (inactive)"}, {"compound": "CN1CCN(C2=C(Cl)C(=O)N(c3cccc(Cl)c3)C2=O)CC1", "growth inhibition": "-5.5% (inactive)"}, {"compound": "Cc1ccc(Cn2c(=O)c3ccccc3n3c(CCC(=O)O)nnc23)cc1", "growth inhibition": "7.7% (inactive)"}, {"compound": "COc1cc(/C=N/n2cnnc2)ccc1OCC(=O)N1CCOCC1", "growth inhibition": "-6.25% (inactive)"}, {"compound": "CCC(C)C(=O)Nc1nc2c(s1)C(=O)CC(C)(C)C2", "note": "(stereo not given)", "growth inhibition": "-8.86% (inactive)"}, {"compound": "O=C(C(Cc1ccccc1)n1cccc1)N1CCCCCC1", "note": "(stereo not given)", "growth inhibition": "-7.42% (inactive)"}, {"compound": "Cc1ccc(NC(=O)c2cc(-c3ccc(C)o3)nc3ccccc23)nc1", "growth inhibition": "-2.09% (inactive)"}, {"compound": "Cc1cccc(-n2ncc3c(NCCCn4ccnc4)ncnc32)c1", "growth inhibition": "-0.87% (inactive)"}, {"compound": "Cc1ccc(CNC(=O)C2CCCN(S(=O)(=O)c3cnc[nH]3)C2)cc1", "note": "(stereo not given)", "growth inhibition": "6.6% (inactive)"}, {"compound": "CCCN1CCN(CCCNC(=O)Cn2ncc3c4ccccc4n(C)c3c2=O)CC1", "growth inhibition": "-10.6% (inactive)"}, {"compound": "CN(C)c1cc(NC(=O)CN2CCOCC2)c2ccccc2n1", "growth inhibition": "-11% (inactive)"}, {"compound": "CN(C)S(=O)(=O)c1ccc2c(c1)c(=O)c(C(=O)NCCCN1CCCCCC1)cn2C", "growth inhibition": "8.09% (inactive)"}, {"compound": "CC(C)c1ccc(C(O)c2cnc(C(C)C)n2C)cc1", "note": "(stereo not given)", "growth inhibition": "-0.345% (inactive)"}, {"compound": "CCN(CC)C(=O)c1ccc(CS(=O)(=O)c2ccc(OC)cc2)o1", "growth inhibition": "-7.93% (inactive)"}, {"compound": "COc1ccc2c(c1)CCc1cc(C(=O)N3CCN(c4ccc(N5CCOCC5)nn4)CC3)sc1-2", "growth inhibition": "3.83% (inactive)"}, {"compound": "COc1ccc(-c2[nH]c(-c3cccc(OC)c3)nc2SCC(=O)NCc2ccco2)cc1", "growth inhibition": "1.65% (inactive)"}, {"compound": "CCSc1nnc(N2C(=O)CC(c3ccsc3)C3=C2CC(C)(C)CC3=O)s1", "note": "(stereo not given)", "growth inhibition": "0.01% (inactive)"}, {"compound": "CC1=C(C(=O)Nc2cccnc2)C(c2ccc(C(C)C)cc2)n2ncnc2N1", "note": "(stereo not given)", "growth inhibition": "-12.1% (inactive)"}, {"compound": "CCCCN=CC1=C(O)C(C(=O)OC)C(C)(C)CC1=O", "note": "(stereo not given)", "growth inhibition": "-5.23% (inactive)"}, {"compound": "O=C1c2ccccc2C(Nc2cccnc2)N1Cc1ccccc1Cl", "note": "(stereo not given)", "growth inhibition": "10.4% (inactive)"}, {"compound": "CC(=O)NC(CCS(C)(=O)=O)C(=O)Nc1cccc(C)c1", "note": "(stereo not given)", "growth inhibition": "-11.9% (inactive)"}, {"compound": "Cc1ccc(N2CCN(S(=O)(=O)N(C)C)CC2)c(C)c1", "growth inhibition": "-7.42% (inactive)"}, {"compound": "CCOc1ccc(NC(=O)CCN2CCN(c3ccccc3)CC2)cc1", "growth inhibition": "-17.7% (inactive)"}, {"compound": "CCOC(=O)C1=C(C)Nc2nnnn2C1c1ccc(OC)c(Br)c1", "note": "(stereo not given)", "growth inhibition": "2.52% (inactive)"}, {"compound": "CC(C)c1nnc(NC(=O)Cc2cccs2)s1", "growth inhibition": "-0.8% (inactive)"}, {"compound": "Cc1ccnc(NC(=O)C2CCC(CNc3c(N4CCCC4)c(=O)c3=O)CC2)c1", "note": "(stereo not given)", "growth inhibition": "4.16% (inactive)"}, {"compound": "CCN(CCCNS(=O)(=O)c1ccc2c(c1)oc(=O)n2C)c1cccc(C)c1", "growth inhibition": "-10.2% (inactive)"}, {"compound": "O=C(NCC1CCCO1)C1CCN(S(=O)(=O)c2cccc3cccnc23)CC1", "note": "(stereo not given)", "growth inhibition": "12% (inactive)"}, {"compound": "CCn1c(C(=O)N2CCC(C(=O)N3CCN(c4ccccn4)CC3)CC2)cc2sccc21", "growth inhibition": "-12.2% (inactive)"}, {"compound": "O=C(O)COc1ccc(S(=O)(=O)NCCc2ccccc2)cc1", "growth inhibition": "10.2% (inactive)"}, {"compound": "CCOC(=O)N1CCN(C(=O)c2ccc(CS(=O)(=O)c3c(Cl)cccc3Cl)o2)CC1", "growth inhibition": "-14% (inactive)"}, {"compound": "CNC(=O)c1ccsc1NC(=O)c1ccccc1", "growth inhibition": "14.5% (inactive)"}, {"compound": "CSc1nc2ccccc2c(=O)n1N", "growth inhibition": "6.12% (inactive)"}, {"compound": "CCN1CCN(C(c2cccs2)C(C)NC(=O)c2ccccc2)CC1", "note": "(stereo not given)", "growth inhibition": "1.4% (inactive)"}, {"compound": "CC(Sc1nc(-c2ccccc2)cc(C(F)(F)F)n1)C(=O)N1CCCC1", "note": "(stereo not given)", "growth inhibition": "-21.7% (inactive)"}, {"compound": "CCOc1cccc(-c2nnc3n2N=C(c2cc(OC)ccc2OC)CS3)c1", "growth inhibition": "50.3% (active)"}, {"compound": "COc1cc(NC(=O)C2CCCN2S(=O)(=O)c2cccc3cccnc23)cc(OC)c1OC", "note": "(stereo not given)", "growth inhibition": "-10.7% (inactive)"}, {"compound": "CCOC(=O)c1ccc(-n2c(C)nc3c(cnn3-c3ccccc3C)c2=O)cc1", "growth inhibition": "2.89% (inactive)"}, {"compound": "O=C(Nc1c(C(=O)NCc2ccco2)cnn1-c1ccccc1)c1ccc(F)cc1", "growth inhibition": "13.1% (inactive)"}, {"compound": "O=C(NCCC1=CCCCC1)C1CCN(S(=O)(=O)c2cccc3cccnc23)CC1", "growth inhibition": "-0.115% (inactive)"}]}]}
